The values that follow come from ChEMBL document CHEMBL1154191, “Evaluation of spirocyclic 3-(3-fluoropropyl)-2-benzofurans as sigma1 receptor ligands for neuroimaging with positron emission tomography” (J Med Chem, 2009).

Series [1] has as its system Mus musculus. In words: Plasma concentration in CD1 mouse assessed per gram of wet tissue at 400 to 600 kBq, iv after 30 mins post-injection by gamma counting. It counts as ADME, organism-based. Particulars: in vivo, 0.5 h. In short, it runs like this:
(§1)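 Female CD-1 mice (~8-12 weeks, 20-28 g), fasted 24 h with free access to water. 400-600 kBq [18F] tracer in 200 μL saline given by tail vein to conscious mice. At 5, 30, 60 or 120 min pi (n=4-5 per time) mice anaesthetised, blood taken, then euthanised. Samples weighed, γ-counted, %ID/g wet tissue calculated.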

Series [2] concerns Heart. Put plainly: Biodistribution in CD1 mouse heart assessed per gram of wet tissue at 400 to 600 kBq, iv after 60 mins post-injection by gamma counting. It counts as ADME, organism-based. Particulars: in vivo, 1 h. The method, boiled down:
(§2)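 Female CD-1 mice (~8-12 weeks, 20-28 g) were fasted 24 h with free water. Conscious mice got 400-600 kBq [¹⁸F] tracer in saline by tail vein. At 5, 30, 60 or 120 min (n=4-5 per time) they were anesthetized, blood and urine sampled, then killed by cervical dislocation. Organs were weighed and γ-counted, giving % ID/g wet tissue.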

The nature of series [3]: Metabolic stability in CD1 mouse plasma at 200 to 300 MBq, iv after 60 mins post-injection by supelcosil C18 HPLC and TLC-radiochromatography. It is filed as ADME, organism-based. Particulars: read-out: Stability. In short, it runs like this:
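Mice received 200-300 MBq [18F] tracer in 200 μL 0.9% saline via the tail vein, and samples were taken at 45 and 60 min (n=2 per time). Plasma was obtained by centrifugation (2000g, 4 °C, 10 min); brain and liver were homogenised in ice-cold 50 mM TRIS-HCl pH 7.4. Samples were precipitated with ice-cold MeCN and centrifuged (4000g, 4 °C, 15 min), and supernatants were analysed by gradient radio-HPLC and radio-TLC, with HPLC fractions γ-counted.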

The nature of series [4]: Biodistribution in CD1 mouse gonad assessed per gram of wet tissue at 400 to 600 kBq, iv after 60 mins post-injection by gamma counting. It counts as ADME, organism-based. Particulars: in vivo, 1 h. The method, boiled down:
as §2

Series [5] can be described thus: N-octanol-phosphate buffer distribution coefficient, log D in three buffered solution by shake flask method. It is filed as physicochemical. In short, it runs like this: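 [18F]-labelled tracer partitioned between n-octanol and Sorensen's phosphate buffer (50 mM, pH 7.2), Dulbecco's PBS (pH 7.2) or TRIS-HCl (30 mM, pH 7.2). Conventional shake-flask method, multiple distribution in duplicates, n = 50 in total.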

Series [6] concerns Kidney. Put plainly: Biodistribution in CD1 mouse kidney assessed per gram of wet tissue at 400 to 600 kBq, iv after 5 mins post-injection by gamma counting. It is filed as ADME, organism-based. Particulars: in vivo. In short, it runs like this: as §2
The test system of series [7] is Pancreas. In words: Biodistribution in CD1 mouse pancreas assessed per gram of wet tissue at 400 to 600 kBq, iv after 5 mins post-injection by gamma counting. Particulars: in vivo. It is filed as ADME, organism-based. In short, it runs like this: (§3)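 Female CD-1 mice (~8-12 weeks, 20-28 g), habituated ≥48 h and fasted 24 h with water available. The [18F] tracer (>150 GBq/μmol at end of synthesis) was given in 200 μL saline into the tail vein of conscious animals. At each time point, n=4-5, mice were anaesthetised, blood and urine sampled, then killed by cervical dislocation. Organs were weighed and γ-counted, and values calculated as % ID/g wet tissue.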

The subject of series [8] is Pancreas. In words: Biodistribution in CD1 mouse pancreas assessed per gram of wet tissue at 400 to 600 kBq, iv after 60 mins post-injection by gamma counting in presence of 1 mg/kg, ip sigma 1/sigma 2 receptor antagonist haloperidol treated before compound addition. It counts as organism-based. Also on record: route intravenous. Particulars: in vivo, 1 h. In short, it runs like this:
(§4)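 They were killed at 60 min pi, and organs were weighed and γ-counted as % ID/g wet tissue. Comparison with controls used Student's t test (independent, two-tailed).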

Series [9] deals with Mus musculus. Put plainly: Plasma concentration in CD1 mouse assessed per gram of wet tissue at 400 to 600 kBq, iv after 5 mins post-injection by gamma counting. Particulars: in vivo. It counts as ADME, organism-based. The method, boiled down: as §1
A short description of series [10]: Biodistribution in CD1 mouse thymus assessed per gram of wet tissue at 400 to 600 kBq, iv after 5 mins post-injection by gamma counting. It is filed as ADME, organism-based. Particulars: in vivo. The method, boiled down:
as §3

Series [11] in a line: Biodistribution in CD1 mouse urine assessed per gram of wet bladder at 400 to 600 kBq, iv after 60 mins post-injection by gamma counting in presence of 1 mg/kg, ip sigma 1/sigma 2 receptor antagonist haloperidol treated before compound addition. Also on record: route intravenous. It is filed as organism-based. Particulars: in vivo, 1 h. The method, boiled down:
as §4

Series [12] deals with Lung. Put plainly: Biodistribution in CD1 mouse lung assessed per gram of wet tissue at 400 to 600 kBq, iv after 30 mins post-injection by gamma counting. Particulars: in vivo, 0.5 h. It is filed as ADME, organism-based. The method, boiled down:
as §3

Series [13] relates to Muscle tissue. Put plainly: Biodistribution in CD1 mouse muscle assessed per gram of wet tissue at 400 to 600 kBq, iv after 60 mins post-injection by gamma counting in presence of 1 mg/kg, ip sigma 1/sigma 2 receptor antagonist haloperidol treated before compound addition. The arrangement: route intravenous. Particulars: in vivo, 1 h. It counts as organism-based. The method, boiled down: as §4

Series [14] is described as follows: Biodistribution in CD1 mouse urine assessed as per gram of wet bladder at 400 to 600 kBq, iv after 30 mins post-injection by gamma counting. It counts as ADME, organism-based. Particulars: in vivo, 0.5 h. The method, boiled down: as §3
Series [15] can be described thus: Ratio of drug level in cerebellum to plasma in CD1 mouse at 400 to 600 kBq, iv after 60 mins post-injection. It is filed as ADME, organism-based. In short, it runs like this:
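Female CD-1 mice (~8-12 weeks, 20-28 g), fasted 24 h with free water; 400-600 kBq tracer in 200 μL saline by tail vein into conscious animals. Killed at set times pi (n=4-5 per time); blood and organs weighed, γ-counted, expressed as % ID/g wet tissue; ratio from cerebellum and plasma uptake.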

The subject of series [16] is Muscle tissue. In words: Biodistribution in CD1 mouse muscle assessed per gram of wet tissue at 400 to 600 kBq, iv after 30 mins post-injection by gamma counting. It counts as ADME, organism-based. Particulars: in vivo, 0.5 h. The method, boiled down: as §3
Series [17] has as its system Spleen. In words: Biodistribution in CD1 mouse spleen assessed per gram of wet tissue at 400 to 600 kBq, iv after 5 mins post-injection by gamma counting. It counts as ADME, organism-based. Particulars: in vivo. The method, boiled down:
as §3

The test system of series [18] is Pancreas. Put plainly: Drug uptake in CD1 mouse pancreas at 400 to 600 kBq, iv after 120 mins post-injection by gamma counting relative to initial uptake. It counts as ADME, organism-based. Particulars: in vivo, 2 h. The method, boiled down: (§5)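 Organ % ID/g was measured by γ-counting after tail-vein injection of 400-600 kBq [18F] tracer in saline to fasted female CD-1 mice (n=4-5 per time). The 120 min pi value is expressed relative to the initial (5 min pi) uptake.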

Series [19] deals with Femur. In words: Biodistribution in CD1 mouse femur assessed per gram of wet tissue at 400 to 600 kBq, iv after 5 mins post-injection by gamma counting. It counts as ADME, organism-based. Particulars: in vivo. The method, boiled down:
as §2

A short description of series [20]: Drug uptake in CD1 mouse thymus at 400 to 600 kBq, iv after 120 mins post-injection by gamma counting relative to initial uptake. It counts as ADME, organism-based. Particulars: in vivo, 2 h. In short, it runs like this: as §5
Series [21] relates to Brain. In words: Biodistribution in CD1 mouse brain assessed per gram of wet tissue at 400 to 600 kBq, iv after 5 mins post-injection by gamma counting. It counts as ADME, organism-based. Particulars: in vivo. In short, it runs like this:
as §2

Series [22] concerns Heart. In words: Biodistribution in CD1 mouse heart assessed per gram of wet tissue at 400 to 600 kBq, iv after 120 mins post-injection by gamma counting. It counts as ADME, organism-based. Particulars: in vivo, 2 h. In short, it runs like this:
as §2

A short description of series [23]: Biodistribution in CD1 mouse thymus assessed per gram of wet tissue at 400 to 600 kBq, iv after 120 mins post-injection by gamma counting. It counts as ADME, organism-based. Particulars: in vivo, 2 h. The method, boiled down: as §3
Series [24] concerns Lung. Put plainly: Biodistribution in CD1 mouse lung assessed per gram of wet tissue at 400 to 600 kBq, iv after 60 mins post-injection by gamma counting in presence of 1 mg/kg, ip sigma 1/sigma 2 receptor antagonist haloperidol treated before compound addition. Particulars: in vivo, 1 h. It is filed as organism-based. The arrangement: route intravenous. The method, boiled down:
as §4

The structures appear in SMILES notation.

By logD is commonly meant the decadic logarithm of the distribution of all forms, ionised or not, between an organic phase and buffer at a given pH. High values mean a more lipophilic compound, low ones a more hydrophilic compound. Usually Kp stands for the ratio of the level in a tissue or fluid to that in plasma or blood. Consider `[18F]CCCC1OC2(CCN(Cc3ccccc3)CC2)c2ccccc21` (centres undefined), for which the Drug uptake in series [1] was 0.96 %ID; in series [2], 2.46 %ID; in series [4], 4.22 %ID; in [6], 12.1 %ID; in series [7] it was 8.76 %ID; in series [8], 3.05 %ID. The Drug uptake is 1.85 %ID in [9]; 3.98 %ID in series [10]; 22.5 %ID in series [11]; 7.01 %ID in series [12]; 0.9 %ID in series [13]; 24.3 %ID in series [14]. The Drug uptake was 1.8 %ID in series [16]; 4.51 %ID in series [17]; greater than 70% in [18]; 2.17 %ID in [19]; greater than 70% in [20]; 3.66 %ID in series [21]. Moreover, the Drug uptake in series [22] was 1.52 %ID; in series [23], 2.86 %ID; in series [24], 2.11 %ID. The remaining at 1 h in series [3] is greater than 85%. The molecule also had a logD in [5] of 3.03. The Kp at 1 h in [15] is 5.75.
